Screening data as filed in PubChem BioAssay.
This is a sample that favours compounds with a hit; in the whole collection about 2.2% have one here.
Hck-Nef inh: human Hck-Nef kinase inhibition. Recombinant Hck-YEEI plus Nef, Z-Lyte FRET kinase assay. inhibition, % at 20 µM. 220,000 compounds, 0.68% hits. AID 463187;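 active = Hck-Nef kinase inhibition above about 50%, limit read from the data; inactive = inhibition below that limit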;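 also: 0% = DMSO with Hck plus Nef and 100% = Hck alone without Nef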
RanGTP-Imp inh: disruptors of Ran-importin-beta complex formation – biochemical, FRET, CFP-Ran, YFP-importin-beta, homogeneous, primary screen. cell-free CFP-Ran/YFP-importin-beta FRET ratio. inhibition, % (test concentration not listed). AID 2216. 300,000 compounds, 1.1% hits;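 active = more than half of the replicate wells show a fall in the fluorescence ratio signal beyond about 16%, limit read from the data, passing the limit was not always enough; inconclusive = exactly half of the replicate wells pass the set limit; inactive = fewer than half of replicates pass the limit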;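 also: 0% = DMSO wells and 100% = Ran loaded with GDP instead of GTP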
Runt-CBFb FRET: inhibitors of human RUNX1 Runt domain binding to CBFb. Cerulean-Runt/Venus-CBFb FRET ratio 530/480, 1 h. 220,000 compounds, 0.46% hits. inhibition, % at 20 µM;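 active = inhibition over about 50% at 20 µM in the single-dose screen, limit read from the data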;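 also: 0% = DMSO wells and 100% = excess unlabeled CBFb competitor control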
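Assay system: Cerulean-tagged RUNX1 Runt domain (FRET donor) fusion protein / Amount: 100 nM each of Venus-CBFb and Cerulean-Runt domain / Medium: Tris buffer pH 7.5 with salts and BSA / Also added: Venus-CBFb 100 nM / Schedule: 1 h complex formation plus 1 h compound treatment, room temperature / Signal: FRET fluorescence / Read-out: loss of energy transfer signal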
Runt-SMMHC FRET: inhibitors of human RUNX1 Runt domain binding to CBFb-SMMHC | 220,000 compounds, 0.74% hits | AID 1434 | inhibition, % at 20 µM | Cerulean-Runt/Venus-CBFb-SMMHC FRET ratio 530/480, 1 h | Q01196+Q13951;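 active = mean inhibition across duplicate retests at 20 µM reaching about 50%, limit read from the data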;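 also: 0% = DMSO wells and 100% = wells with excess untagged CBFb-SMMHC; inhibitors lower the FRET ratio by blocking Runt binding to CBFb-SMMHC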
eIF4E 4G PPI: blocks eIF4E binding to eIF4G; P63073+Q04637; TR-FRET eIF4E-eIF4GI(517-606) binding, 2 h; inhibition, % at 21.7 µM; 220,000 compounds, 0.37% hits; AID 782;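 active = inhibition above about 30%, limit read from the data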;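 also: 0% = full FRET control wells and 100% = background wells lacking eIF4GI fragment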
PERK inh: human PERK inhibition, primary cell-based screen; Q9NZJ5; CHO PERK-DD fusion, SEAP luminescence translation reporter; inhibition, % at 5.6 µM; 220,000 compounds, 0.17% hits; AID 1416;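 active = inhibition above the mean inhibition of all tested compounds plus 3 SD, set separately per screening campaign, cut at about 2.9% in these data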;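 also: PERK kinase domain activated by AP20187 dimerizer at 100 nM; 0% = DMSO with dimerizer and 100% = rapamycin at 8.4 µM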
Hck Nef conf: confirmation of Hck-Nef kinase inhibitors. 1,300 compounds, 28% hits. Recombinant Hck-YEEI:Nef, Z-Lyte FRET kinase assay. shares compounds with Hck-Nef inh. calls only at 10 µM;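 active = average inhibition of at least 50%, with Z-scores no higher than 3 in both the phospho-tyrosine peptide and fluorescence counterscreens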
The depositor's hits bear a star; i = inactive; ? = inconclusive; / = no result given; + = active, no number.

SMILES	Hck-Nef inh	RanGTP-Imp inh	Runt-CBFb FRET	Runt-SMMHC FRET	eIF4E 4G PPI	PERK inh	others
Cc1cccc(Cc2nnc(CCC(=O)N(C)Cc3ccncc3C)o2)c1	84*	?	-3	-11	-1	0	Hck Nef conf=i
O=C1OCc2cccc([N+](=O)[O-])c21	0	-5	1	5	3	1
COCCCn1c(C(=O)NC2CCCCC2C)cc2c(=O)n3cccc(C)c3nc21 (stereo not drawn)	/	6	/	/	/	/
CC(=O)c1cc(NC(=O)c2ccc([N+](=O)[O-])cc2)c(=O)oc1C	8	-1	21	16	0	1
CC(NC(=O)c1cccs1)c1ccccc1 (stereo not drawn)	/	1	/	/	/	/
O=C(NC1CC1)c1cc(-c2ccco2)nc2ccccc12	72*	-5	22	1	57*	2	Hck Nef conf=+
O=C(NC(Cc1ccccc1)C(=O)O)/C(=C/c1ccc(Br)cc1)NC(=O)c1ccc(Br)o1 (stereo not drawn)	/	24*	/	/	/	/
CN1/C(=C\C(=O)c2cccc(S(=O)(=O)N3CCCCC3)c2)C(C)(C)c2ccccc21	6	21*	-8	62	-5	1
Cc1nc2ccccc2c2ncccc12	/	3	/	/	/	/
C/C(=C1/SC(N2CC(C)OC(C)C2)=NC1=O)c1ccccc1 (stereo not drawn)	2	3	2	1	-19	-1
Cc1ccc(NC(=O)C2CC(=O)n3ncnc3N2)cc1C (stereo not drawn)	2	-1	3	3	-5	0
CCOC(=O)NC(=O)C(=CNNc1ncc(C(F)(F)F)cc1Cl)C(=O)NC(=O)OCC	-4	-6	3	-2	1	1
Cc1ccc(O)c(-c2cc(-c3ccccc3[N+](=O)[O-])[nH]n2)c1	12	2	-2	1	-4	1
O=C(NCCCN=C1NS(=O)(=O)c2ccccc21)c1ccc(Cl)cc1	/	2	/	/	/	/
COc1cccc(-c2nc(Cc3ccc(OC)c(OC)c3)no2)c1	4	1	-4	2	3	0
Cc1cc(-c2csc(NC(=O)c3cc4ccccc4o3)n2)c(C)n1C	59*	4	-8	-32	-6	0	Hck Nef conf=i
CCOC(=O)c1c(NC(=O)/C=C/C(=O)O)sc(C)c1-c1ccc(Cl)cc1	107*	5	-6	-5	3	0	Hck Nef conf=+
O=c1c(O)cccc2cc(O)c(O)c(O)c12	65*	?	24	-4	61*	0	Hck Nef conf=+
C/C(=N\Nc1ccc(S(N)(=O)=O)cc1[N+](=O)[O-])c1ccc2c(c1)OCO2	65*	-2	-1	-2	19	0	Hck Nef conf=+
COC(=O)/C(C#N)=C/c1c(Oc2cc(C)cc(C)c2)nc2ccccn2c1=O	3	-8	3	13	0	1
O=C(O)c1cccc(N2C(=O)/C(=C/c3ccc(SCc4ccc(Cl)cc4)o3)SC2=S)c1	82*	/	36	9	49*	3	Hck Nef conf=+
CC(C)n1cnc2c(Nc3ccc(C(=O)O)cc3)nc(Cl)nc21	53*	-4	-1	-1	-4	/	Hck Nef conf=i
CCOC(=O)c1cc2c(=O)n3ccccc3nc2n(CC(C)C)c1=NC(=O)c1ccco1	105*	141*	18	60*	2	-1	Hck Nef conf=i
Cc1cc(C)c2oc(C(=O)Nc3ccc(S(=O)(=O)Nc4nccs4)cc3)cc(=O)c2c1	51*	7	-4	-1	-3	0	Hck Nef conf=i
CCc1cc(=O)oc2cc3occ(-c4ccc(OC)c(F)c4)c3cc12	58*	-1	-3	-5	19	1	Hck Nef conf=i
COc1ccccc1NC(=O)Cn1c(O)c(N=NC(=O)c2ccccc2O)c2ccccc21	91*	3	-5	-13	25	1	Hck Nef conf=i
COc1ccc(N2CCn3c2nc2c3c(=O)n(CCCc3ccccc3)c(=O)n2C)cc1	/	/	-4	-4	/	/
C[C@@]12C(=O)N(Cc3ccc(-c4ccccc4)cc3)CC(=O)N1[C@H](/C=C/c1ccccc1)[C@@H]1C(=O)N(c3ccccc3)C(=O)[C@@H]12	/	1	/	/	/	/
N=C1/C(=C\c2ccc(-c3cccc(C(=O)O)c3)o2)C(=O)N=C2SC=C(c3ccccc3)N12	64*	-16	-14	-42	65*	0	Hck Nef conf=+
